Data taken from the M2OR odorant receptor database.
Substitutions are numbered along the chain they refer to.

How the values were obtained:
Conditions in all cases: stereoisomer not certain
OR2F1 (Homo sapiens) = biological target: T1, OR2F1 (Homo sapiens) (UniProt Q13607)
T1 sequence (whole entry): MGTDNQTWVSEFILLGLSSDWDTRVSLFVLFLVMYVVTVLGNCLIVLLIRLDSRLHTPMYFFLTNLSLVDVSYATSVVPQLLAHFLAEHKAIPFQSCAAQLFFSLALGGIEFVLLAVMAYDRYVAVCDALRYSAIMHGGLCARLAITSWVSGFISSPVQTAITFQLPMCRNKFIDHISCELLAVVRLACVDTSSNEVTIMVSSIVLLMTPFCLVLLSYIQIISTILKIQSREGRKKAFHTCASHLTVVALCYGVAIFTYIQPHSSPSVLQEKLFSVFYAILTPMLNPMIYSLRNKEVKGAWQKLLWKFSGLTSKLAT
Method in brief: (§1)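 Transient luciferase assays in mammalian cell lines were common, though methods varied by source. The values come from published papers and their supplementary material, with extra details from the original authors when needed. Responsive refers to a measured signal the original authors judged statistically different from baseline, and non-responsive (inactive) to the remainder.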

OR2F2 (Homo sapiens) = biological target: T2, OR2F2 (Homo sapiens) (UniProt O95006)
T2 sequence (whole entry): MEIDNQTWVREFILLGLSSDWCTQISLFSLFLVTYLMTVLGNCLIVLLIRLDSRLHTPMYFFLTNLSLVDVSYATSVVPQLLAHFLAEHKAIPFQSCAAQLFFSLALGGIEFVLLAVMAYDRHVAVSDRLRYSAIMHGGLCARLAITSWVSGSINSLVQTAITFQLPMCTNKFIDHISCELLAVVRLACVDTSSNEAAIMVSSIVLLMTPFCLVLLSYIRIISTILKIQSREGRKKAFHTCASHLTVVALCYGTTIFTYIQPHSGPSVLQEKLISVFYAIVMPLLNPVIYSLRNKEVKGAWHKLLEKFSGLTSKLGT
Method in brief: as §1

OR2G2 (Homo sapiens) = biological target: T3, OR2G2 (Homo sapiens) (UniProt Q8NGZ5)
T3 sequence (whole entry): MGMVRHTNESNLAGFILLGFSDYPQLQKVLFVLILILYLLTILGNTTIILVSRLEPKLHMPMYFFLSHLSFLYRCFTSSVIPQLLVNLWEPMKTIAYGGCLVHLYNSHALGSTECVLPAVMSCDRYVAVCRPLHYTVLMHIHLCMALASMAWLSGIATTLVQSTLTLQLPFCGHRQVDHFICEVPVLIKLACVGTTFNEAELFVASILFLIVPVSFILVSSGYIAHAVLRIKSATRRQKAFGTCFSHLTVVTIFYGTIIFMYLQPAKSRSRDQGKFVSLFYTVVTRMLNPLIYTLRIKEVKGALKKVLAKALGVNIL
Method in brief: as §1

OR2G3 (Homo sapiens) = biological target: T4, OR2G3 (Homo sapiens) (UniProt Q8NGZ4)
T4 sequence (whole entry): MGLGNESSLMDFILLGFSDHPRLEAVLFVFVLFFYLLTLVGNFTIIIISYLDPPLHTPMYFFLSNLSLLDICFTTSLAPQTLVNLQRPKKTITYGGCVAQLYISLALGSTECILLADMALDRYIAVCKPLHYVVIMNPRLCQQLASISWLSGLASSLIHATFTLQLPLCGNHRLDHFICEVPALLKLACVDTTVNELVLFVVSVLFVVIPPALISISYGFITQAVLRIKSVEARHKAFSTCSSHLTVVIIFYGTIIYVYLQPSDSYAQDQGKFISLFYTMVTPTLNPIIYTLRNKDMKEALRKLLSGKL
Method in brief: as §1

OR2G6 (Homo sapiens) = biological target: T5, OR2G6 (Homo sapiens) (UniProt Q5TZ20)
T5 sequence (whole entry): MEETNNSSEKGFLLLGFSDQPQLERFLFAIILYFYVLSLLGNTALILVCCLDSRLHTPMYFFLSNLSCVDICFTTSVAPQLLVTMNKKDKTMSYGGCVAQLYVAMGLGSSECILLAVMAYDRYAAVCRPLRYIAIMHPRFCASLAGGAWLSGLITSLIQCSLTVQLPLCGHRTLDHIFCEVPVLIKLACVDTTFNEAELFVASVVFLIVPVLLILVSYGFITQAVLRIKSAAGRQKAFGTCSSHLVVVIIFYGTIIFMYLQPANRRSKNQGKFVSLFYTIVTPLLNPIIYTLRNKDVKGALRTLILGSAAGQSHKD
Method in brief: as §1

OR2H1 (Homo sapiens) = biological target: T6, OR2H1 (Homo sapiens) (UniProt Q9GZK4)
T6 sequence (whole entry): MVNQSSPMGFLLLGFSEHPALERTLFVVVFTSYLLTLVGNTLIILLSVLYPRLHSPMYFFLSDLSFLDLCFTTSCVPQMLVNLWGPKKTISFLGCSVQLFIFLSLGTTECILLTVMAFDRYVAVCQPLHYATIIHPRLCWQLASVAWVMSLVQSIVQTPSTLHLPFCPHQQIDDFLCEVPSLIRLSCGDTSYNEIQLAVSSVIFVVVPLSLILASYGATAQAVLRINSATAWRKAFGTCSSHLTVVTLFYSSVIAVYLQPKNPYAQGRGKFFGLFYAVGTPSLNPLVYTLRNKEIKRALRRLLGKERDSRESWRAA
Method in brief: as §1

OR2H2 (Homo sapiens) = biological target: T7, OR2H2 (Homo sapiens) (UniProt O95918)
T7 sequence (whole entry): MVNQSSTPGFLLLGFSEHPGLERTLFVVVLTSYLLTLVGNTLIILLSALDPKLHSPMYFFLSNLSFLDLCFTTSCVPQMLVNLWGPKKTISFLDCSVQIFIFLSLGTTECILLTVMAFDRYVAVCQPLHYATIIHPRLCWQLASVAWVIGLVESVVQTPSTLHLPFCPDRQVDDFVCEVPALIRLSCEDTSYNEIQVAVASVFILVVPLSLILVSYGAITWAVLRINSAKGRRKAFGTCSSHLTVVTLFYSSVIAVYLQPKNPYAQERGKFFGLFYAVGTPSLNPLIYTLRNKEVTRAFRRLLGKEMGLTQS
Method in brief: as §1

OR2G2 L167P R236G = system: T8, OR2G2 L167P R236G
T8 sequence (whole entry): T3 sequence (whole entry) with L167P, R236G
Method in brief: as §1

OR2G3 I289V = system: T9, OR2G3 I289V
T9 sequence (whole entry): T4 sequence (whole entry) with I289V
Method in brief: as §1

OR2F1 = system: OR2F1
Method in brief: as §1

Measured: odorant receptor agonist call

Chain of OR2F1 (as listed by the source): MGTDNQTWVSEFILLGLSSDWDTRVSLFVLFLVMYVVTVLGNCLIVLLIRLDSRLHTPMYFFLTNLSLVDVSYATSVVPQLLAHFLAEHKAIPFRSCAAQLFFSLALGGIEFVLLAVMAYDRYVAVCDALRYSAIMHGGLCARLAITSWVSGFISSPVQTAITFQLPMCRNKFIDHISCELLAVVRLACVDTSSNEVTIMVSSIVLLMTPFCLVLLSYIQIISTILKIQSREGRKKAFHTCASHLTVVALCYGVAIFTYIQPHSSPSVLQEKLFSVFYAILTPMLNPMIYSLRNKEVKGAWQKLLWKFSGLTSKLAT

CCCCCC(=O)C(C)C(C)=O (configuration not stated)
not listed: OR2G2 L167P R236G | OR2G3 I289V | OR2F1
inactive: all other assays above

CC1=NC(C)C(C)S1 (configuration not stated)
not listed: OR2F1
inactive: all other assays above

CCCCCC1C(=O)CCC1CC(=O)OC (configuration not stated)
inactive: OR2G2 (Homo sapiens)

CC(CO)CS (configuration not stated)
not listed: OR2G2 L167P R236G | OR2G3 I289V | OR2F1
inactive: all other assays above

O=C([O-])C[SH2+]
inactive: OR2F1

COC1CC2CC1C1CC(C=O)CC21 (configuration not stated)
inactive: OR2G2 (Homo sapiens)

CC1=C(O)C(=O)C(C)O1 (configuration not stated)
not listed: OR2F1
inactive: all other assays above

CC(=O)c1c(C)c([N+](=O)[O-])c(C(C)(C)C)c([N+](=O)[O-])c1C
not listed: OR2G2 L167P R236G | OR2G3 I289V | OR2F1
inactive: all other assays above

CCC1OC(C)=C(O)C1=O (configuration not stated)
not listed: OR2F1
inactive: all other assays above

Cc1cnc(C)c(C)n1
not listed: OR2F1
inactive: all other assays above

CCCC(S)CCOC(C)=O (configuration not stated)
not listed: OR2F1
inactive: all other assays above

CCC1OC(=O)C(O)=C1C (configuration not stated)
not listed: OR2F1
inactive: all other assays above

Cc1ccc(C(C)C)cc1O
inactive: OR2G2 (Homo sapiens)

CCCCCCC=CCCC=O
not listed: OR2F1
inactive: all other assays above

CCCCC(S)C(C)CO (configuration not stated)
not listed: OR2G2 L167P R236G | OR2G3 I289V | OR2F1
inactive: all other assays above

CC(CC=O)c1ccc(C(C)(C)C)cc1 (configuration not stated)
inactive: OR2G2 (Homo sapiens)

CC1CCCCCCCCCCCCC(=O)C1 (configuration not stated)
not listed: OR2G2 L167P R236G | OR2G3 I289V | OR2F1
inactive: all other assays above

CC1=CCC2CC1C2(C)C (configuration not stated)
inactive: OR2G2 (Homo sapiens)

CC1=C(O)C(=O)OC1C (configuration not stated)
not listed: OR2F1
inactive: all other assays above

CCCCCC(S)C(C)CO (configuration not stated)
not listed: OR2G2 L167P R236G | OR2G3 I289V | OR2F1
inactive: all other assays above

CCC(S)C(C)CO (configuration not stated)
not listed: OR2G2 L167P R236G | OR2G3 I289V | OR2F1
inactive: all other assays above

CCC=C(C)C(O)CCCCC (configuration not stated)
inactive: OR2G2 (Homo sapiens)

CC=CC(=O)C1C(C)=CCCC1(C)C (configuration not stated)
active: OR2G2 (Homo sapiens)

COc1ccc(C)cc1
inactive: OR2G2 (Homo sapiens)

C=CC(C)(O)CCC=C(C)CCC=C(C)C (configuration not stated)
inactive: OR2G2 (Homo sapiens)

CC(C)=CCCC(C)=CCO
inactive: OR2G2 (Homo sapiens)

CCCCCCCCO
inactive: OR2H2 (Homo sapiens)

C=CC(C)(CCC=C(C)C)OC(C)=O (configuration not stated)
inactive: OR2G2 (Homo sapiens)

CCCCCC=O
inactive: OR2H2 (Homo sapiens)

C=CCOC(=O)COCCC(C)C
inactive: OR2G2 (Homo sapiens)

CCc1ccc(CC(C)(C)C=O)cc1
inactive: OR2G2 (Homo sapiens)

CCCCCC=CC=O
active: OR2H2 (Homo sapiens)

CCCCC1CCC(=O)O1 (configuration not stated)
inactive: OR2G2 (Homo sapiens)

CCCCCCCCC(OC(C)=O)OC(C)=O
inactive: OR2G2 (Homo sapiens)

CC(=O)C=CC1=C(C)CCCC1(C)C
inactive: OR2G2 (Homo sapiens)

CCCC(C)C(=O)OCC (configuration not stated)
inactive: OR2G2 (Homo sapiens)

CC(=O)OCc1ccccc1
inactive: OR2G2 (Homo sapiens)

CCCCCC1COCCC1OC(C)=O (configuration not stated)
inactive: OR2G2 (Homo sapiens)

CC1CC(C)(c2ccccc2)CO1 (configuration not stated)
inactive: OR2G2 (Homo sapiens)

CCC(=O)C=CC1C(C)=CCCC1(C)C (configuration not stated)
inactive: OR2G2 (Homo sapiens)

CCCCCCCCCCCC=O
inactive: OR2H2 (Homo sapiens)

CCCCCCCC(=O)[O-].[H+]
inactive: OR2H2 (Homo sapiens)

CC(C)CCCC(C)(C)O
inactive: OR2G2 (Homo sapiens)

CCOC(=O)CC1(C)OCCO1
inactive: OR2G2 (Homo sapiens)

CC(C)=CCCC(C)CC=O (configuration not stated)
inactive: OR2G2 (Homo sapiens)
active: OR2H2 (Homo sapiens)

CC(C=O)=CCC(C)CC(C)C (configuration not stated)
inactive: OR2H2 (Homo sapiens)

CC(C)(C)C1CCCCC1OCCCCO (configuration not stated)
inactive: OR2G2 (Homo sapiens)

CCCC=CC=CC=O
active: OR2H2 (Homo sapiens)

OCc1ccccc1
inactive: OR2G2 (Homo sapiens)

Cc1occc(=O)c1OC(=O)C(C)C
active: OR2G2 (Homo sapiens)
